Measurements of several laboratories.
ALK C1156Y: ALK tyrosine kinase receptor (ALK, Homo sapiens, UniProt Q9UM73, C1156Y)
ALK L1196M: ALK tyrosine kinase receptor (ALK, Homo sapiens, UniProt Q9UM73, L1196M)
ALK: ALK tyrosine kinase receptor (ALK, Homo sapiens, UniProt Q9UM73)

SMILES | target | test | conditions | remaining binding [%]
CC1=C(C#N)[C@@H](c2ccc3[nH]nc(C)c3c2)C(C#N)=C(c2ccc(Cl)cc2)N1 | ALK C1156Y | cell-free assay, competition with immobilised ligand | 1 µM | 100
N[C@H]1CCN(c2nccc(-c3cnn4ncccc34)n2)C1 | ALK L1196M | binding | 1 µM | 74
Cc1cnc(Nc2ccc(C(=O)N3CCC(N4CCCC4)CC3)cc2)nc1-c1cc2ccccc2s1 | ALK C1156Y | binding, competition with immobilised ligand | 1 µM | 34
Cc1noc([C@H]2C[C@@H](c3ccc(C(F)(F)F)cc3)CN(C(=O)N3CCS(=O)(=O)C3)C2)n1 | ALK L1196M | cell-free assay, competition with immobilised ligand | 1 µM | 100
CN(C)c1nccc(-c2cnc3ncccn23)n1 | ALK | binding | 1 µM | 73
CCS(=O)(=O)c1cc2cc(C[C@](O)(CC(C)(C)c3ccc(F)cc3C(N)=O)C(F)(F)F)[nH]c2cn1 | ALK C1156Y | cell-free assay, competition with immobilised ligand | 1 µM | 96
O=C(Nc1c[nH]nc1C(=O)NC1CCNCC1)c1cc(F)cc(F)c1 | ALK L1196M | binding, competition with immobilised ligand | 1 µM | 100
CC1CCCN1c1nccc(-c2cnn3ncccc23)n1 (stereo not drawn) | ALK C1156Y | binding | 1 µM | 48
CNC(=O)[C@@H]1CC[C@@H](n2c(-c3ccc4cnccc4c3)nc3ccc(C(=O)NCc4cccc(C(N)=O)c4)cc32)C1 | ALK L1196M | binding, competition with immobilised ligand | 1 µM | 100
O=C(NCCCN1CCOCC1)c1ccc(Nc2ncc(Cl)c(-c3ccc(Cl)s3)n2)cc1 | ALK L1196M | binding, competition with immobilised ligand | 1 µM | 90
CN(C)c1nccc(-c2cnn3ncccc23)n1 | ALK L1196M | binding | 1 µM | 100
C=CC(=O)N1CCC(C(=O)NCC(=O)N2CCN(c3nc(-c4cnc(N)nc4C(F)F)nc(N4CCOCC4)n3)CC2)CC1 | ALK L1196M | binding, competition with immobilised ligand | 1 µM | 79
CCC(=O)N[C@@H]1CC[C@H](C(=O)N(C)c2ccc(-c3nc4ccccc4o3)cc2)C1 | ALK | cell-free assay, competition with immobilised ligand | 1 µM | 99
C[C@@H]1CCN(c2nccc(-c3cnn4ncccc34)n2)C1 | ALK L1196M | binding | 1 µM | 100
Nc1c(C(=O)NCc2ccc(C(=O)NCCCC3CCCCC3)cc2)cnn1-c1ccccc1 | ALK | cell-free assay, competition with immobilised ligand | 0.1 µM | 100
COc1ncc2cc3ccccc3nc2c1C#N | ALK L1196M | cell-free assay, competition with immobilised ligand | 5 µM | 94
Cc1c(NC(=O)c2cc(C(N)=O)nc3cc(F)ccc23)c(C(F)(F)F)nn1Cc1ccc(C(C)(C)C)cc1 | ALK | cell-free assay, competition with immobilised ligand | 1 µM | 96
c1cncc(-c2cccc(Nc3nccc(NC4CCCCC4)n3)c2)c1 | ALK C1156Y | binding, competition with immobilised ligand | 10 µM | 37
